Experimental data of several laboratories.
Lines come from different studies, so protocols differ.
Target: STE20/SPS1-related proline-alanine-rich protein kinase (STK39, Homo sapiens, UniProt Q9UEW8)

`CC(C)(O)[C@H]1CC[C@H](Nc2ccc3ncc(-c4cccc(C(F)(F)F)c4)n3n2)CC1` has a remaining activity of 112% (enzyme activity, inhibitor; 1 µM).
With `CC(C)(C)c1nc2c(s1)c1nc(N)ncc1c1ccc(NS(=O)(=O)c3c(F)cccc3F)c(F)c12` the remaining activity was 92% (enzyme activity, inhibitor, radiometric; 1 µM).
With `Nc1ncnc2occ(-c3ccc(NC(=O)Nc4cc(C(F)(F)F)ccc4F)cc3)c12` the remaining signal was 19% (cell-free assay, inhibitor; 20 µM).
The remaining binding of `O=c1nc(-c2ccccn2)sc2ccccc12` is reported as 100% (binding, competition with immobilised ligand; 1 µM).
`N#CCCc1ccc2c(c1)-c1[nH]c3ccc([N+](=O)[O-])cc3c1CC(=O)N2` has a remaining signal of 96.4% (cell-free assay; 0.5 µM).
`CCC(=O)N[C@@H]1CC[C@H](C(=O)N(C)c2ccc(-c3nc4ccccc4o3)cc2)C1` gave a remaining binding of 73% (cell-free assay, competition with immobilised ligand; 1 µM).
The remaining signal of `Cc1ccc(NC(=O)c2ccc(CN3CCN(C)CC3)cc2)cc1Nc1nc(-c2cccnc2)cs1` is reported as 94% (cell-free assay; 0.5 µM).
`Cc1cc(-n2nc(Cc3cc(F)cc(C(F)(F)F)c3)nc2C)ccc1C(N)=O` gave a remaining binding of 100% (cell-free assay, competition with immobilised ligand; 1 µM).
`Cn1cnc(Br)c1C1=CN(c2ncnc3[nH]cnc23)CCS1` gave an inhibition of 86.6% (enzyme activity, inhibitor, radiometric; 2 µM).
For `O=C1NC(=O)c2cc(Nc3ccc(F)cc3)c(Nc3ccc(F)cc3)cc21`, the remaining signal was 89.2% (cell-free assay; 0.5 µM).
For `CNC(=O)Nc1ccc2c(c1)[C@@]1(CC2)OC(=O)N(CC(=O)N(Cc2ccc(F)cc2)[C@@H](C)C(F)(F)F)C1=O`, the remaining binding was 100% (cell-free assay, competition with immobilised ligand; 1 µM).
The remaining activity of `O=C(Nc1cnn(-c2csc(C(=O)NC3COC3)c2)c1)Nc1ccccc1Cl` is reported as 87.5% (enzyme activity, inhibitor; 5 µM).
